According to ChEMBL document CHEMBL3779815, “Synthesis of newer 1,2,3-triazole linked chalcone and flavone hybrid compounds and evaluation of their antimicrobial and cytotoxic activities” (Eur J Med Chem, 2016):
In brackets after ≈: the same amount, converted by molar mass.

Tests used:
Staphylococcus aureus = test: Antibacterial activity against Staphylococcus aureus […] after 18 to 24 hrs by micro-dilution method; assay type: functional
Enterococcus faecalis = test: Antibacterial activity against Enterococcus faecalis ATCC 29212 after 18 to 24 hrs by micro-dilution assay; assay type: functional
Escherichia coli = test: Antibacterial activity against Escherichia coli ATCC 35218 after 18 to 24 hrs by micro-dilution method; assay type: functional
Pseudomonas aeruginosa = test: Antibacterial activity against Pseudomonas aeruginosa […] after 18 to 24 hrs by micro-dilution method; assay type: functional
Shigella boydii = test: Antibacterial activity against Shigella boydii clinical isolate after 18 to 24 hrs by micro-dilution method; assay type: functional
Klebsiella pneumoniae = test: Antibacterial activity against Klebsiella pneumoniae ATCC 27736 after 18 to 24 hrs by micro-dilution method; assay type: functional
Candida albicans [1] = test: Antifungal activity against Candida albicans ATCC 90028 after 18 to 24 hrs by micro-dilution method; assay type: functional
Outline: (§1)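 Microdilution MIC run as the antibacterial protocol but on Sabouraud dextrose […] pH 7.3±0.2; compounds 100 to 0.78 μg/mL in twofold steps; saline-prepared inocula 1-2 × 10⁷ cfu/mL, 0.01 mL added; 37 °C aerobic, 18-24 h; MIC read as lowest concentration without visible growth or turbidity; fluconazole reference.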

Candida albicans [2] = test: Antifungal activity against Candida albicans clinical isolate after 18 to 24 hrs by micro-dilution method; assay type: functional; outline: as §1
Candida tropicalis = test: Antifungal activity against Candida tropicalis ATCC 750 after 18 to 24 hrs by micro-dilution method; assay type: functional; outline: as §1
Candida parapsilosis = test: Antifungal activity against Candida parapsilosis ATCC 22019 after 18 to 24 hrs by micro-dilution method; assay type: functional; details: Lodderomyces parapsilosis; outline: as §1
Cryptococcus neoformans = test: Antifungal activity against Cryptococcus neoformans clinical isolate after 18 to 24 hrs by micro-dilution method; assay type: functional; outline: as §1
Arthrodermataceae = test: Antifungal activity against Dermatophyte clinical isolate after 18 to 24 hrs by micro-dilution method; assay type: functional; outline: as §1
Aspergillus niger = test: Antifungal activity against Aspergillus niger clinical isolate after 18 to 24 hrs by micro-dilution method; assay type: functional; outline: as §1
Aspergillus fumigatus = test: Antifungal activity against Aspergillus fumigatus clinical isolate after 18 to 24 hrs by micro-dilution method; assay type: functional; outline: as §1
Plasmodium falciparum = test: Antimalarial activity against erythrocytic stage of chloroquine sensitive Plasmodium falciparum 3D7 assessed as inhibition of parasitemia after 48 hrs by Giemsa staining based microscopic analysis; assay type: functional, organism-based; details: 3D7, 48 h
Outline: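 Asynchronous culture on human O⁺ erythrocytes, 1-1.5% parasitemia, 4% hematocrit, RPMI-1640 with HEPES, NaHCO₃, glutamine, gentamycin, Albumax II; drug 0.10-100 μg/mL, 48 h, 37 °C, medium changed at 24 h; triplicate wells; Giemsa thin smears, about 4,000 erythrocytes counted at 1,000X; % parasitemia inhibition versus control gives IC50.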

[3] = Cytotoxicity against human HuH7 cells after 72 hrs by MTT assay; assay type: cell-based, Huh-7
Outline: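 Huh-7 cells, 4 × 10³/well in DMEM with 10% FBS and penicillin-streptomycin-glutamine; eight 2-fold dilutions 100-0.78 μg/mL, 72 h; MTT added 2-4 h, then isopropanol/Triton X-100/HCl solubilization 2 h dark, RT; absorbance 570 nm; CC50 as mean of at least two experiments in duplicate.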

SMILES | MIC (Staphylococcus aureus) | MIC (Enterococcus faecalis) | MIC (Escherichia coli) | MIC (Pseudomonas aeruginosa) | MIC (Shigella boydii) | MIC (Klebsiella pneumoniae) | MIC (Candida albicans [1]) | MIC (Candida albicans [2]) | MIC (Candida tropicalis) | MIC (Candida parapsilosis) | MIC (Cryptococcus neoformans) | MIC (Arthrodermataceae) | MIC (Aspergillus niger) | MIC (Aspergillus fumigatus) | IC50 (Plasmodium falciparum) | CC50 at 72 h [3]
COc1cc(O)c(C(=O)/C=C/c2ccc(OCc3cn(-c4ccccc4Cl)nn3)c(OCc3cn(-c4ccccc4Cl)nn3)c2)c(OC)c1 | > 100 µg/mL | > 100 µg/mL | > 100 µg/mL | > 100 µg/mL | > 100 µg/mL | > 100 µg/mL | > 100 µg/mL | > 100 µg/mL | > 100 µg/mL | > 100 µg/mL | > 100 µg/mL | > 100 µg/mL | > 100 µg/mL | > 100 µg/mL | 8.38 µg/mL (≈ 12 µM) | > 100 µg/mL
COc1cc(OC)c2c(=O)cc(-c3ccc(OCc4cn(-c5ccc(Cl)cc5)nn4)c(OC)c3)oc2c1 | > 100 µg/mL | 100 µg/mL (≈ 192 µM) | > 100 µg/mL | > 100 µg/mL | > 100 µg/mL | > 100 µg/mL | 50 µg/mL (≈ 96.2 µM) | 12.5 µg/mL (≈ 24 µM) | 50 µg/mL (≈ 96.2 µM) | 50 µg/mL (≈ 96.2 µM) | 12.5 µg/mL (≈ 24 µM) | 12.5 µg/mL (≈ 24 µM) | 50 µg/mL (≈ 96.2 µM) | 50 µg/mL (≈ 96.2 µM) | 5.19 µg/mL (≈ 9.98 µM) | > 100 µg/mL
